Reference: ChEMBL document CHEMBL2407079, “Potent DGAT1 Inhibitors in the Benzimidazole Class with a Pyridyl-oxy-cyclohexanecarboxylic Acid Moiety” (ACS Med Chem Lett, 2013)
Each block holds one molecule with its values, some of them ahead of it.

What was measured:
[1] = AUC in rhesus monkey at 2 mg/kg, po; type: ADME, organism-based, Macaca mulatta; set-up: dose 2 mg/kg, route oral; details: plasma
Method in brief: (§1)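 Rhesus monkeys; iv 1 mg/kg as a solution in EtOH/PEG400/water (10:50:40), and oral 2 mg/kg as a solution in 0.5% methylcellulose. Plasma measured for the parent and the epimer metabolite.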

[2] = AUC in beagle dog at 2 mg/kg, po; type: ADME, organism-based, Canis lupus familiaris; set-up: dose 2 mg/kg, route oral; details: plasma
Method in brief: (§2)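 Beagles; iv 0.55 mg/kg as a solution in EtOH/PEG400/water (10:50:40), and oral 2 mg/kg as a solution in 0.5% methylcellulose. Plasma measured for the parent and the epimer metabolite.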

[3] = Clearance in rhesus monkey at 1 mg/kg, iv; type: ADME, organism-based, Macaca mulatta; set-up: dose 1 mg/kg, route intravenous; details: in vivo; method in brief: as §1
[4] = Half life in beagle dog at 0.55 mg/kg, iv; type: ADME, organism-based, Canis lupus familiaris; set-up: dose 0.55 mg/kg, route intravenous; details: in vivo; method in brief: as §2
[5] = Cmax in rhesus monkey at 2 mg/kg, po; type: ADME, organism-based, Macaca mulatta; set-up: dose 2 mg/kg, route oral; details: in vivo; method in brief: as §1
[6] = target: T1, Diacylglycerol O-acyltransferase 1 (Mus musculus, UniProt Q9Z2A7); assay: Inhibition of mouse DGAT1
T1 sequence (Q9Z2A7 whole entry): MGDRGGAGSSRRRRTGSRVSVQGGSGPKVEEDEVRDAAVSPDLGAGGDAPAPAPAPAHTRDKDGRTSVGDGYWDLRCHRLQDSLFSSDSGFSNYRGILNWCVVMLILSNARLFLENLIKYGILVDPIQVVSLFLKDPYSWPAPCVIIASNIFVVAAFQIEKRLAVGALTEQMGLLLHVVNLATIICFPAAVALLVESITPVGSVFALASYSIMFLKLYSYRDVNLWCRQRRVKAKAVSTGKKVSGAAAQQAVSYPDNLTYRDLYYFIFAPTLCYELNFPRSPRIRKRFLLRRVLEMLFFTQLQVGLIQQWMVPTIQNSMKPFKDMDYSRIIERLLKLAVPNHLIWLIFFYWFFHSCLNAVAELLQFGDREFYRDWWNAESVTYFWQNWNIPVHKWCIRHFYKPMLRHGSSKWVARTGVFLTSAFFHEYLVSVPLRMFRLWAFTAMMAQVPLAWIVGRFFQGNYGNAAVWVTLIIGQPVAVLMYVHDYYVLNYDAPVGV

[7] = Clearance in beagle dog at 0.55 mg/kg, iv; type: ADME, organism-based, Canis lupus familiaris; set-up: dose 0.55 mg/kg, route intravenous; details: in vivo; method in brief: as §2
[8] = Bioavailability in beagle dog at 0.55 mg/kg, iv; type: ADME, organism-based, Canis lupus familiaris; details: in vivo; method in brief: as §2
Rhesus monkey = assay: AUC in rhesus monkey assessed as trans-4-(5-(5-fluoro-1H-benzo[d]imidazol-2-yl)-2,3'-bipyridin-6'-yloxy)cyclohexanecarboxylic acid at 2 mg/kg, po; type: ADME, organism-based, Macaca mulatta, Plasma; set-up: dose 2 mg/kg, route oral; details: in vivo; method in brief: as §1
[9] = AUC in Sprague-Dawley rat at 10 mg/kg, po; type: ADME, organism-based; set-up: dose 10 mg/kg, route oral; details: plasma
Method in brief: (§3)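 Sprague–Dawley rats; oral 10 mg/kg given as a solid dispersion formulation, with the iv arm at 1 mg/kg in EtOH/PEG400/water (10:50:40). Plasma exposure measured for the parent and for the epimer metabolite.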

[10] = Tmax in Sprague-Dawley rat at 10 mg/kg, po; type: ADME, organism-based; set-up: dose 10 mg/kg, route oral; details: in vivo; method in brief: as §3
[11] = Half life in rhesus monkey at 1 mg/kg, iv; type: ADME, organism-based, Macaca mulatta; set-up: dose 1 mg/kg, route intravenous; details: in vivo; method in brief: as §1
[12] = target: T2, Diacylglycerol O-acyltransferase 1 (Homo sapiens, UniProt O75907); assay: Inhibition of human DGAT1
T2 sequence (O75907 whole entry): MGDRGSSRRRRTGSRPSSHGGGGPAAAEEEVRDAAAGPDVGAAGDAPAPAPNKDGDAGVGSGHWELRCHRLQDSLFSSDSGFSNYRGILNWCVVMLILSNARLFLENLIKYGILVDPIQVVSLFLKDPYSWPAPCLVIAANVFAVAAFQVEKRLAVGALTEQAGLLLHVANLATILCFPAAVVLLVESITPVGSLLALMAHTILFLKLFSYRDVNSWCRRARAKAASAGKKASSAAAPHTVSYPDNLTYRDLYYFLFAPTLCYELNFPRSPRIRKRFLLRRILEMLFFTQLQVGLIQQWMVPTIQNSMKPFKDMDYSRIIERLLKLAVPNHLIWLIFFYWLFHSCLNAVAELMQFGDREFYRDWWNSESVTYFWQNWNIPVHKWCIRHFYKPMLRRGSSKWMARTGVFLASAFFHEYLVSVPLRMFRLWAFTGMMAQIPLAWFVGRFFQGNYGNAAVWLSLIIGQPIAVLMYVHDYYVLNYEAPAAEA

[13] = Volume of distribution at steady state in Sprague-Dawley rat at 1 mg/kg, iv; type: ADME, organism-based; set-up: dose 1 mg/kg, route intravenous; details: in vivo, read-out: Vdss
Method in brief: (§4)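 Sprague–Dawley rats; intravenous dose of 1 mg/kg given as a solution in EtOH/PEG400/water (10:50:40).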

[14] = Bioavailability in Sprague-Dawley rat at 1 mg/kg, iv; type: ADME, organism-based; details: in vivo; method in brief: as §4
[15] = Half life in Sprague-Dawley rat at 1 mg/kg, iv; type: ADME, organism-based; set-up: dose 1 mg/kg, route intravenous; details: in vivo; method in brief: as §4
Canis familiaris = assay: AUC in beagle dog assessed as trans-4-(5-(5-fluoro-1H-benzo[d]imidazol-2-yl)-2,3'-bipyridin-6'-yloxy)cyclohexanecarboxylic acid at 2 mg/kg, po; type: ADME, organism-based, Canis lupus familiaris, Plasma; set-up: dose 2 mg/kg, route oral; details: in vivo; method in brief: as §2
[16] = Tmax in rhesus monkey at 2 mg/kg, po; type: ADME, organism-based, Macaca mulatta; set-up: dose 2 mg/kg, route oral; details: in vivo; method in brief: as §1
[17] = Volume of distribution at steady state in beagle dog at 0.55 mg/kg, iv; type: ADME, organism-based, Canis lupus familiaris; set-up: dose 0.55 mg/kg, route intravenous; details: in vivo, read-out: Vdss; method in brief: as §2
[18] = Lipophilicity, log D of the compound by HPLC analysis; type: physicochemical
[19] = Tmax in beagle dog at 2 mg/kg, po; type: ADME, organism-based, Canis lupus familiaris; set-up: dose 2 mg/kg, route oral; details: in vivo; method in brief: as §2
Rattus norvegicus = assay: AUC in Sprague-Dawley rat assessed as trans-4-(5-(5-fluoro-1H-benzo[d]imidazol-2-yl)-2,3'-bipyridin-6'-yloxy)cyclohexanecarboxylic acid at 10 mg/kg, po; type: ADME, organism-based, Plasma; set-up: dose 10 mg/kg, route oral; details: in vivo; method in brief: as §3
[20] = Bioavailability in rhesus monkey at 1 mg/kg, iv; type: ADME, organism-based, Macaca mulatta; details: in vivo; method in brief: as §1
[21] = Volume of distribution at steady state in rhesus monkey at 1 mg/kg, iv; type: ADME, organism-based, Macaca mulatta; set-up: dose 1 mg/kg, route intravenous; details: in vivo, read-out: Vdss; method in brief: as §1
[22] = Clearance in Sprague-Dawley rat at 1 mg/kg, iv; type: ADME, organism-based; set-up: dose 1 mg/kg, route intravenous; details: in vivo; method in brief: as §4
[23] = Cmax in Sprague-Dawley rat at 10 mg/kg, po; type: ADME, organism-based; set-up: dose 10 mg/kg, route oral; details: in vivo; method in brief: as §3
[24] = Cmax in beagle dog at 2 mg/kg, po; type: ADME, organism-based, Canis lupus familiaris; set-up: dose 2 mg/kg, route oral; details: in vivo; method in brief: as §2

AUC [1]: 0.2 µM·h | AUC [2]: 0.05 µM·h | clearance [3]: 12.4 mL/min/kg | half-life [4]: 0.82 h | Cmax [5]: 10 nM | IC50 [6]: 3.4 nM | clearance [7]: 32.3 mL/min/kg | bioavailability [8]: 2% | AUC (Rhesus monkey): 0.56 µM·h | AUC [9]: 0.25 µM·h | Tmax [10]: 2 h | half-life [11]: 2 h | IC50 [12]: 2 nM | Vd [13]: 2.18 L/kg | bioavailability [14]: 2% | half-life [15]: 1.69 h | AUC (Canis familiaris): 0.06 µM·h | Tmax [16]: 8 h | Vd [17]: 0.63 L/kg | logD [18]: 1.02 | Tmax [19]: 0.25 h | AUC (Rattus norvegicus): 2.47 µM·h | bioavailability [20]: 3% | Vd [21]: 0.37 L/kg | clearance [22]: 31.8 mL/min/kg | Cmax [23]: 60 nM | Cmax [24]: 60 nM
SMILES: O=C(O)[C@H]1CC[C@@H](Oc2ccc(-c3ccc(-c4nc5ccc(F)cc5[nH]4)cn3)cn2)CC1

IC50 [12]: 11 nM
SMILES: COc1ccc2[nH]c(-c3ccc(-c4ccc(O[C@H]5CC[C@@H](C(=O)O)CC5)nc4)nc3)nc2n1
